Compound activity (PubChem BioAssay)
Cneo AK release: causes C. neoformans cell lysis; adenylate kinase release luminescence, 4 h; normalised: neutral wells 0, clomiphene wells 100; lysis activity, % at 15 µM; actives 0.2% (n = 360,000);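 active = mean lysis activity across replicates of at least 80%, whatever share of replicates individually reach that level; inactive = mean lysis activity below 80%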
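read-out = cell lysis signal | test system = log-phase Cryptococcus neoformans yeast cells | input = cells at 5 × 10^6 per mL | medium = fresh YPD growth medium | signal = luminescent adenylate kinase detection reagent | timing = 4 h at 37 °C static, read 1 h later | dosing = single dose | controls = Clomiphene as positive lysis control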
C2C12 statin: suppression of simvastatin myotoxicity; C2C12 myotubes + simvastatin, ATP luminescence, 48 h; scaled: DMSO 0, geranylgeraniol control 100; actives 0.78% (n = 330,000); rescue of ATP level, % at 7.49 µM;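 active = mean ATP rescue above about 67%, or every replicate alone reaching that limit, limit read from the data, passing the limit was not always enough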;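 also: myotubes were challenged with 10 µM simvastatin during compound exposure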
Mot1-301 SUMO: SUMOylation pathway inhibition by Mot1-301 growth rescue. S. cerevisiae Mot1-301 growth rescue, ATP luminescence, 38.5C; percent above DMSO median, 100 means doubled. growth rescue, % at 18.8 µM. actives 1% (n = 320,000). AID 2716;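 active = every valid replicate shows activation above 250% relative to neutral control wells; inactive = the rest, any valid replicate at or below 250%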;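 also: OY570 slx delta 5 strain wells were the positive control but not used for scaling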
Starred values were filed as active, the others as inactive; i = inactive; / = no result shown; + = active, no number. In the library only some 1.5% were active in any assay of this set; here they are far more common.

SMILES | Cneo AK release | C2C12 statin | Mot1-301 SUMO
CO[C@@H]1CN(C)C(=O)c2ccc(NC(=O)C3CCOCC3)cc2OC[C@@H](C)N(CC2CC2)C[C@@H]1C | 2 | 2 | /
N#C/C(=C/c1ccc(N2CCOCC2)o1)c1nc2ccccc2[nH]1 | -8 | -48 | 11
O=C(Nc1ccc2c(c1)OCO2)N[C@@H]1CC[C@@H](CCNC(=O)C2CCOCC2)O[C@H]1CO | 0 | -2 | /
C[C@@H]1CCCCO[C@H](CN(C)Cc2ccncc2)[C@H](C)CN([C@@H](C)CO)C(=O)c2cc(NC(=O)Nc3ccc(F)cc3)ccc2O1 | 0 | 28 | /
COc1ccc(-c2nc(C#N)c(NCC3CCCO3)o2)cc1OC (configuration not stated) | -1 | 8 | -3
O=C(NCc1csc(-c2cccs2)n1)Nc1ccc(C(F)(F)F)cc1 | 2 | / | 3
COCC(=O)N1[C@H](C(=O)Nc2ccccc2)[C@@H](CO)[C@@H]2Cn3c(ccc(-c4ccncc4)c3=O)[C@@H]21 | 1 | 9 | /
CC(C)NC(=O)Nc1ccc2c(c1)C(=O)N([C@@H](C)CO)C[C@@H](C)[C@H](CN(C)Cc1ccncc1)OCCCC[C@H](C)O2 | -1 | / | /
CCCN(CCC)C(=O)Cn1c(=O)n(CCCCC(=O)NC2CCCC2)c(=O)c2ccccc21 | -2 | 97* | 70
O=C(Nn1c(C2CCC2)nc2ccccc2c1=O)C1CCC1 | 1 | 85* | 2
COc1ccc(Cl)cc1NC(=S)N1CCN(C(=O)c2ccco2)CC1 | / | -3 | 357*
COCCNC(=O)C(c1cccs1)N(Cc1ccccc1)C(=O)Cn1nnc2ccccc21 (configuration not stated) | 0 | / | 284*
C[C@@H]1CN([C@H](C)CO)C(=O)c2cc(NC(=O)Nc3ccc(C(F)(F)F)cc3)ccc2O[C@@H]1CN(C)Cc1ccc(C(=O)Nc2ccccc2N)cc1 | -3 | 113* | /
C[C@@H]1CN([C@H](C)CO)S(=O)(=O)c2ccc(C#CC3CC3)cc2O[C@H]1CN(C)CC1CCOCC1 | 85* | -49 | /
COc1ccc(C(O)(CC(C)C)C(CN2CCOCC2)c2ccccc2)cc1 (configuration not stated) | 0 | 30 | 369
CCNC(=O)[C@H]1[C@H](CO)[C@H]2Cn3c(ccc(C4=CCCC4)c3=O)[C@@H]1N2Cc1ccncc1 | 2 | -37 | /
CS(=O)(=O)Nc1ccc2c(c1)[C@@H]1C[C@@H](CC(=O)N3CCOCC3)O[C@H](CO)[C@@H]1O2 | -9 | -6 | /
COc1cnc(N(C)C)nc1Sc1ccc(Cl)cc1 | -2 | 104* | 22
Cc1nn(CCCC(=O)NCc2ccccc2)c(=O)c2nn(-c3ccccc3)c(C)c12 | 0 | -14 | -3
S=C(c1ccc(-c2ccccc2Cl)o1)N1CCOCC1 | -2 | 78* | 67
C[C@H]1CN([C@@H](C)CO)C(=O)Cc2cc(N(C)C)ccc2O[C@@H]1CN(C)C(=O)Nc1ccc(C(F)(F)F)cc1 | 142* | 34 | /
CC(C)C#Cc1cnc2c(c1)C(=O)N([C@H](C)CO)C[C@@H](C)[C@H](CN(C)C(=O)Nc1cc(F)ccc1F)O2 | -9 | -5 | /
CO[C@H]1CN(C)C(=O)c2ccc(NC(=O)Cc3ccccc3)cc2OC[C@@H](C)N(C)C[C@H]1C | -22 | -1 | /
COc1cc(/C=C(/C(=O)c2cccs2)c2nc3ccccc3[nH]2)ccc1O | -8 | 7 | /
O=C(C[C@H]1C[C@H]2c3cc(NC(=O)CC4CC4)ccc3O[C@H]2[C@@H](CO)O1)NCc1ccc2c(c1)OCO2 | -2 | -29 | /
SMILES | Cneo AK release | C2C12 statin | Mot1-301 SUMO
Cc1ccc(-c2nnn(CC(=O)N(c3ccc(F)cc3)C(C(=O)NC(C)(C)C)c3ccco3)n2)o1 (configuration not stated) | 4 | 83* | /
COc1ccccc1CNC(=O)C[C@H]1CC[C@H](NC(=O)CC2CC2)[C@@H](CO)O1 | 1 | -5 | /
COc1ccc(-n2cc(-c3ccc(OC)c(OC)c3)[nH]c2=S)cc1 | / | 0 | 545*
Cc1cc(C(=O)OCC(=O)NCCc2ccc(S(N)(=O)=O)cc2)c2ccccc2n1 | 3 | 2 | -8
O=C(NCc1ccccc1Cl)c1cnccn1 | -1 | 67* | 18
CCCN(C)C[C@@H]1Oc2ncc(-c3ccccc3F)cc2C(=O)N([C@H](C)CO)C[C@@H]1C | 48 | 15 | /
C[C@H]1CN([C@@H](C)CO)C(=O)c2cc(NS(=O)(=O)c3cccs3)ccc2O[C@H]1CN(C)S(=O)(=O)c1cccs1 | / | -3 | /
O=C(c1ccccc1)N1CCN(c2ccccc2)CC1 | 1 | -2 | /
Cc1ccc(-c2nc3ncccc3o2)cc1NC(=O)c1ccc([N+](=O)[O-])o1 | 0 | 233* | -1
CN(C)C(=O)[C@@H]1[C@@H](CO)[C@@H]2Cn3c(ccc(C4=CCCC4)c3=O)[C@H]1N2CC1CC1 | -5 | 0 | /
CCCC(=O)Nc1ccc2c(c1)C(=O)N(C)C[C@H](OC)[C@@H](C)CN(Cc1cccc(F)c1)[C@H](C)CO2 | -2 | -2 | /
CCN(C(=S)NCc1ccccc1)c1cccc2ccccc12 | 11 | 3 | -19
